Data from ChEMBL document CHEMBL4138113, “Novel propanamides as fatty acid amide hydrolase inhibitors” (Eur J Med Chem, 2017).
pIC50: −log10 of the molar value. Active and inactive are the calls of the source.

Legend:
[1] = target: T1, Fatty-acid amide hydrolase 1 (Homo sapiens, UniProt O00519); test: Inhibition of FAAH (unknown origin) expressed in human HeLa cells transfected with empty vector using [3H]AEA as substrate after 2 hrs by liquid scintillation counting analysis; format: cell-based
T1 sequence (O00519 whole entry): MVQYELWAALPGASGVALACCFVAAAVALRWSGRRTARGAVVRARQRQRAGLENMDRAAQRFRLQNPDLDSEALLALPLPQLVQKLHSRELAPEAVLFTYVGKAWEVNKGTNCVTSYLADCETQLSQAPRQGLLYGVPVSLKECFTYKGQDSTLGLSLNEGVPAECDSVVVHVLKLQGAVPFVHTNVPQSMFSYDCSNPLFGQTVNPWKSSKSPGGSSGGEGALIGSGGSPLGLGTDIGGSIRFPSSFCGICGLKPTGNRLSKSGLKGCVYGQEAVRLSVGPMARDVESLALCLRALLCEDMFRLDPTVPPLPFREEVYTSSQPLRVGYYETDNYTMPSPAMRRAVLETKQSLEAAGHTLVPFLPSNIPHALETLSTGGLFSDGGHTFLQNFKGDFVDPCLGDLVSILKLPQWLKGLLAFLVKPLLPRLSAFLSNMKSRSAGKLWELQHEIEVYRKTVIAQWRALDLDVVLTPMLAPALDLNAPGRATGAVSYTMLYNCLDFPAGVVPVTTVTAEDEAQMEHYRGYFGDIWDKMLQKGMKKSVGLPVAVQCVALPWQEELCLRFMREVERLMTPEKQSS

[2] = target: T1, Fatty-acid amide hydrolase 1; test: Inhibition of FAAH (unknown origin) expressed in human HeLa cells using [3H]AEA as substrate after 2 hrs by liquid scintillation counting analysis; format: cell-based
[3] = target: T2, Prostaglandin G/H synthase 1 (Ovis aries) (UniProt P05979); test: Inhibition of recombinant ovine COX1 at 100 uM using arachidonic acid as substrate after 5 mins
T2 sequence (whole entry): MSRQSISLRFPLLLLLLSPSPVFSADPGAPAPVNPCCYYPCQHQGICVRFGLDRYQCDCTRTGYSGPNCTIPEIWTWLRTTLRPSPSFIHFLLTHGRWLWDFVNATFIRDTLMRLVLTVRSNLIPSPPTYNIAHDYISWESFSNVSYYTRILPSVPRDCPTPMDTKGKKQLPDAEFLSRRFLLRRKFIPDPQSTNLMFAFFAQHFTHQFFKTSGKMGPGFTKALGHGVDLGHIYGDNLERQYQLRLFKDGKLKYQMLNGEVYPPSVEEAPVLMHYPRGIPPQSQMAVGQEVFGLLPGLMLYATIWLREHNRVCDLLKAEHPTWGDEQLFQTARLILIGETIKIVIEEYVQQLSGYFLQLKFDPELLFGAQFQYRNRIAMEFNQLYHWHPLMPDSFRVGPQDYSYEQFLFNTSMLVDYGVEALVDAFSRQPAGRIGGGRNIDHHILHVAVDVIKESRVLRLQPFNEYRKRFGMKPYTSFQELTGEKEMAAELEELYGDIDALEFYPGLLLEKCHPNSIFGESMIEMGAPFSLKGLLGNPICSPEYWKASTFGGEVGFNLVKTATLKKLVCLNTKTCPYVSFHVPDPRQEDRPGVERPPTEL
Outline: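 Oxygen-electrode assay at room temperature in 0.1 M Tris-HCl, pH 7.4, with 1 µM haematin, 2 mM phenol, 5 mM EDTA and 10 µM (final) arachidonic acid or 2-AG. Compound in EtOH was added and a 5 min baseline recorded. The reaction was started with ovine COX-1 or human recombinant COX-2 (200 U), and oxygen consumption was read in 10 s blocks. Means ± SEM, n = 3-4.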

[4] = target: T3, Fatty-acid amide hydrolase 1 (Mus musculus) (UniProt O08914); test: Inhibition of B6CBAF1/J mouse brain FAAH using [3H]AEA as substrate after 10 mins in presence of N-(3-Methylpyridin-2-yl)-2-(4-((2-(trifluoromethyl)pyridin-4-yl)amino)phenyl)propanamide by Dixon plot analysis
T3 sequence (whole entry): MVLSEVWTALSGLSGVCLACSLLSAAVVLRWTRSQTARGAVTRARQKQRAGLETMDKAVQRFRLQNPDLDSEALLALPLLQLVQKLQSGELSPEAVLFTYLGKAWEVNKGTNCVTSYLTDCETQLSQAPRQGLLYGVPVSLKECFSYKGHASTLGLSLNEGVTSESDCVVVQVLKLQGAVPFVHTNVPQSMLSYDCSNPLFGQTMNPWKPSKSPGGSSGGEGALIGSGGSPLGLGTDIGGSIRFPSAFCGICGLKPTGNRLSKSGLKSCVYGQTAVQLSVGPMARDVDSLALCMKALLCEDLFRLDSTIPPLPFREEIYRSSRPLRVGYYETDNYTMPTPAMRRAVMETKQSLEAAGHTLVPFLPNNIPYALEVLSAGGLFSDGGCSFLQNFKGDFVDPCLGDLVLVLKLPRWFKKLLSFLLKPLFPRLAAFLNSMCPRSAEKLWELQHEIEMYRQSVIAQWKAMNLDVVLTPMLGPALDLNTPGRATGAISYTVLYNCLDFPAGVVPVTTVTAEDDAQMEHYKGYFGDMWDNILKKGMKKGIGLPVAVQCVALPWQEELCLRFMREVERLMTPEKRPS
Outline: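 Kinetic study in brain homogenate from male B6CBAF1/J mice (0.3 µg protein per assay). [3H]AEA hydrolysis ran for 10 min at 37 °C in Tris-EDTA buffer, pH 7.4, with the AEA:fatty acid-free BSA ratio held at 1:~4.5. Products were separated on charcoal and counted by scintillation. Competitive, mixed-type and non-competitive fits were compared by Akaike's criterion.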

Row | pIC50 [1] | pIC50 [2] | inhibition [3] | inhibition [4] | SMILES
1 | 5.60 | 5.19 to 5.66 |  |  | Cc1cccnc1NC(=O)C(C)c1ccc(Nc2ccnc(C(F)(F)F)c2)cc1 (centres undefined)
2 |  |  | Active | Active | CC(C(=O)Nc1ncccc1Cl)c1ccc(Nc2ccnc(C(F)(F)F)c2)cc1 (centres undefined)
